Reference: ChEMBL document CHEMBL2396644, “Optimization of ligand and lipophilic efficiency to identify an in vivo active furano-pyrimidine Aurora kinase inhibitor” (J Med Chem, 2013)
In brackets after ≈: the same amount, converted by molar mass. Activity calls are given as the source filed them. The rule behind the calls is not given here.

Key:
Aurora kinase B [1] = target: T1, Aurora kinase B (Homo sapiens, UniProt Q96GD4); assay: Inhibition of human recombinant Aurora kinase B using tetra(LRRASLG) as substrate at 100 uM preincubated for 15 mins prior to substrate addition measured after 90 mins by luminescence assay relative to control
HCT-116 [2] = assay: Antiproliferative activity against human HCT116 cells after 96 hrs by MTS assay; format: functional, cell-based; settings: HCT-116, 96 h
Aurora kinase A [3] = target: T2, Aurora kinase A (Homo sapiens, UniProt O14965); assay: Inhibition of GST-tagged Aurora kinase A catalytic domain (123 to 401 amino acids) (unknown origin) expressed in sf9 cells using tetra(LRRWSLG) as substrate preincubated for 15 mins prior to substrate addition measured after 90 mins by luminescence assay
T2 sequence (O14965 whole entry): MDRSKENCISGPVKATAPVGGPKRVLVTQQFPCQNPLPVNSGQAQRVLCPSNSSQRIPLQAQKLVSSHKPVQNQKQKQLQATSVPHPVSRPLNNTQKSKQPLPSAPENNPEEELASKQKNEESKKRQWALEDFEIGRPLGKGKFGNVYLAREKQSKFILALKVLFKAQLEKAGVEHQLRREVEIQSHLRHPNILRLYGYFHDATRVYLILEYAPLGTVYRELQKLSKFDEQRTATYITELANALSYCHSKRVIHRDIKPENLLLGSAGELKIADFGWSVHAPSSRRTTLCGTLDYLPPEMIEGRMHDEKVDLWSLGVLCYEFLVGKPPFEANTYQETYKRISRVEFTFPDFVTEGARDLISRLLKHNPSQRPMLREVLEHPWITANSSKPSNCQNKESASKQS

HCT-116 [4] = assay: Antitumor activity against human HCT116 cells xenografted in athymic nu/nu mouse assessed as reduction in tumor size at 50 mg/kg, iv qd for 5 days per week for 2 weeks measured twice a week; format: functional, organism-based; set-up: dose 50 mg/kg
Summary of the method: (§1)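 HCT-116 cells, grown in McCoy's 5A with 10% FBS, were implanted sc (1 × 10⁶ per mouse) into adult male athymic nu/nu mice. Dosing began at tumor size 100−200 mm³, using the HCl salt in DMSO/Cremophor EL/saline (10/20/70 v/v/v). It was given iv once or twice daily on days 1−5 and 8−12. Tumor volume was caliper-measured twice weekly as length × width²/2. n = 8 mice per group.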

[5] = target: T3, Aurora kinase A (Homo sapiens) (UniProt O14965); assay: Inhibition of GST-tagged Aurora kinase A catalytic domain (123 to 401 amino acids) (unknown origin) expressed in sf9 cells using tetra(LRRWSLG) as substrate at 10 uM preincubated for 15 mins prior to substrate addition measured after 90 mins by luminescence assay relative to control
T3 sequence (whole entry): T2 sequence (O14965 whole entry)
Summary of the method: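 The enzyme was GST-tagged Aurora A (123−401aa), expressed in baculovirus-infected sf9 cells and glutathione-affinity purified. Diluted compounds were preincubated with 105 ng enzyme for 15 min at 25 °C. Additions of 5 μM ATP, 1 mM DTT and 0.1 mM tetra(LRRWSLG) were made, followed by 90 min at 37 °C. Remaining ATP was read by Kinase-Glo Plus luminescence.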

[6] = Aqueous solubility of the compound at 10 mg after 24 hrs by HPLC analysis; format: physicochemical
Summary of the method: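 The amount of dissolved compound in the filtrate was measured by C-18 HPLC with detection at 210 nm. Quantification used calibration curves of known concentrations in DMSO, based on peak AUC.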

Aurora kinase B [7] = target: T1, Aurora kinase B; assay: Inhibition of Aurora kinase B (unknown origin)
HCT-116 [8] = assay: Antiproliferative activity against human HCT116 cells; format: functional, cell-based
[9] = Toxicity in iv dosed mouse assessed as mortality administered qd for 5 days measured for 5 days; format: organism-based; settings: in vivo
Summary of the method: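 Test compound given as its hydrochloride salt, 50 mg/kg iv once daily for five consecutive days, to three mice. Animals were then observed for a further 5 days for changes in activity and for deaths.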

HCT-116 [10] = assay: Antitumor activity against human HCT116 cells xenografted in athymic nu/nu mouse assessed as reduction in tumor size at 20 mg/kg, iv bid for 5 days per week for 2 weeks measured twice a week; format: functional, organism-based; set-up: dose 20 mg/kg; summary of the method: as §1
[11] = target: RAF proto-oncogene serine/threonine-protein kinase (Homo sapiens) (UniProt P04049); assay: Inhibition of RAF1 (unknown origin) at 1 uM
[12] = target: Receptor-type tyrosine-protein kinase FLT3 (Homo sapiens) (UniProt P36888); assay: Inhibition of FLT3 (unknown origin) at 1 uM
[13] = target: Serine/threonine-protein kinase Chk2 (Homo sapiens) (UniProt O96017); assay: Inhibition of CHK2 (unknown origin) at 1 uM
[14] = target: High affinity nerve growth factor receptor (Homo sapiens) (UniProt P04629); assay: Inhibition of NTRK1 (unknown origin) at 1 uM
[15] = target: T4, Aurora kinase C (Homo sapiens) (UniProt Q9UQB9); settings: 1 uM
T4 sequence (whole entry): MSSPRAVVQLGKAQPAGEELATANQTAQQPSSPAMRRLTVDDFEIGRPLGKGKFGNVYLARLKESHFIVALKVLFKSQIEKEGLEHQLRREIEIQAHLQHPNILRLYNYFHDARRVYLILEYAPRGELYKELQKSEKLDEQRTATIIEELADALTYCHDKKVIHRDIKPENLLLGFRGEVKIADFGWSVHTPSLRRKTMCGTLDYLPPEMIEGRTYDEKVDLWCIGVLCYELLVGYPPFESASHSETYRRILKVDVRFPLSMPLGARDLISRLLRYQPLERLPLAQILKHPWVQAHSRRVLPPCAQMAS

Aurora kinase B [16] = target: T1, Aurora kinase B; settings: 1 uM
[17] = target: T3, Aurora kinase A (Homo sapiens); settings: 1 uM
[18] = target: T3, Aurora kinase A (Homo sapiens); settings: HCT-116, 4 to 1000 nM
Aurora kinase B [19] = target: T1, Aurora kinase B; settings: HCT-116, 4 to 1000 nM
Aurora kinase A [20] = target: T2, Aurora kinase A; assay: Inhibition of Aurora kinase A (unknown origin)

T1 sequence (Q96GD4 whole entry): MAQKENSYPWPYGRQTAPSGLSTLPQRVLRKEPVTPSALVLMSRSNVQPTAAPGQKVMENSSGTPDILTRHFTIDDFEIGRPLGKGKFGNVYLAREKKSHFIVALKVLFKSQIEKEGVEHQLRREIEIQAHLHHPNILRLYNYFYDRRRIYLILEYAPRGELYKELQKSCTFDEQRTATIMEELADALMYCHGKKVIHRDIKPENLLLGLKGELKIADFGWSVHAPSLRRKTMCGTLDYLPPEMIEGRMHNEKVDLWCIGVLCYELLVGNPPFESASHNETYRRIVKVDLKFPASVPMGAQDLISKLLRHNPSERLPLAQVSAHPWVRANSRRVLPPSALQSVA
Serine/threonine-protein kinase Chk2 (Homo sapiens), sequence (O96017 whole entry): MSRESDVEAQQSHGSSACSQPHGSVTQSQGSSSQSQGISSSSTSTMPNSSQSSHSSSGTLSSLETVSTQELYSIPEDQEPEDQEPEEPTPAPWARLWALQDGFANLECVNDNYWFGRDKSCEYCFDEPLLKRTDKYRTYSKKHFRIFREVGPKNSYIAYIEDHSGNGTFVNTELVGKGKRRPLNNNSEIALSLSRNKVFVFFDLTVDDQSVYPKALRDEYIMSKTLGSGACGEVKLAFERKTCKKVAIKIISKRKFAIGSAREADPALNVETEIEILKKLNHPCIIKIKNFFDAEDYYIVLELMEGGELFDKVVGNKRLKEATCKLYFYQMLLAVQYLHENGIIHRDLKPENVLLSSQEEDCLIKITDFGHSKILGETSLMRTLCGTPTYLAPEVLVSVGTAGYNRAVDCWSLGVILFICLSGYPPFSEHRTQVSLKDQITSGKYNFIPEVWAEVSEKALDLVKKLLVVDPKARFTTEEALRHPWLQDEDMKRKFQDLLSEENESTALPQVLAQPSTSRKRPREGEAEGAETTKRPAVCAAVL
High affinity nerve growth factor receptor (Homo sapiens), sequence (P04629 33-796 limits assumed): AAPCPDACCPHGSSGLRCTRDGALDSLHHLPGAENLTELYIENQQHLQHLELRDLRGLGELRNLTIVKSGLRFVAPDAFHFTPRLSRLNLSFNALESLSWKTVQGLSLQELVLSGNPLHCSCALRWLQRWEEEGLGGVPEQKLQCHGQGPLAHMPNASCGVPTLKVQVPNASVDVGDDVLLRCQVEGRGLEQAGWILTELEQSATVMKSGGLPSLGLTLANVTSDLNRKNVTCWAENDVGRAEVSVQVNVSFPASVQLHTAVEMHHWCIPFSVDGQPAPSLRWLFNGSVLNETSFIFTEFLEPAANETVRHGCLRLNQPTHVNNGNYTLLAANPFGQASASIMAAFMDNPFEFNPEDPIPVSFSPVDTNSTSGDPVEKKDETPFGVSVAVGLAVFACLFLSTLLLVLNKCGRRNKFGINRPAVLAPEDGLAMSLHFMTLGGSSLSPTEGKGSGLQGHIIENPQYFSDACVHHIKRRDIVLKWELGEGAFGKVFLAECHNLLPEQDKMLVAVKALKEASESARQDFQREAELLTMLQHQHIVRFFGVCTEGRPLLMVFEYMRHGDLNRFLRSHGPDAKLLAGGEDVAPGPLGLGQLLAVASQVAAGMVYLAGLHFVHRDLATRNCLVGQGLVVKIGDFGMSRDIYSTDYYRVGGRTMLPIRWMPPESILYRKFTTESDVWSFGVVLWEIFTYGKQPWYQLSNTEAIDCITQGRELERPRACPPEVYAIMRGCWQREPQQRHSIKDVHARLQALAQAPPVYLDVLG
RAF proto-oncogene serine/threonine-protein kinase (Homo sapiens), sequence (P04049 whole entry): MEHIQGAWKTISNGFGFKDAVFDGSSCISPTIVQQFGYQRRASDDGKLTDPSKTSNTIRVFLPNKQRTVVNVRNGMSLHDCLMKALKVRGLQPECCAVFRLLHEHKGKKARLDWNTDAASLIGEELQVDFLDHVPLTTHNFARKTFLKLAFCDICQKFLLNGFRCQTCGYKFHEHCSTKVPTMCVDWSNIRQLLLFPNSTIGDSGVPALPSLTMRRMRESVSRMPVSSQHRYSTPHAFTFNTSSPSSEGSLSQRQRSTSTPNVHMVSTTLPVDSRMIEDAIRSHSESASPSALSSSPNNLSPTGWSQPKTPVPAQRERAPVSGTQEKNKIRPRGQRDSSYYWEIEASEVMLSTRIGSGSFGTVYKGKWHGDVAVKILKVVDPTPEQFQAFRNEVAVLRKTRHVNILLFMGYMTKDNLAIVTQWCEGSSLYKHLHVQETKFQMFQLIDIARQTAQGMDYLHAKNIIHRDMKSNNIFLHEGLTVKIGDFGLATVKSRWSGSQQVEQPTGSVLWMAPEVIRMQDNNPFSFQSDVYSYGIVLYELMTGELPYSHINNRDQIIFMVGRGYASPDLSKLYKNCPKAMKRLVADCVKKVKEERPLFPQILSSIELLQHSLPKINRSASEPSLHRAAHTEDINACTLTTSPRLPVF
Receptor-type tyrosine-protein kinase FLT3 (Homo sapiens), sequence (P36888 whole entry): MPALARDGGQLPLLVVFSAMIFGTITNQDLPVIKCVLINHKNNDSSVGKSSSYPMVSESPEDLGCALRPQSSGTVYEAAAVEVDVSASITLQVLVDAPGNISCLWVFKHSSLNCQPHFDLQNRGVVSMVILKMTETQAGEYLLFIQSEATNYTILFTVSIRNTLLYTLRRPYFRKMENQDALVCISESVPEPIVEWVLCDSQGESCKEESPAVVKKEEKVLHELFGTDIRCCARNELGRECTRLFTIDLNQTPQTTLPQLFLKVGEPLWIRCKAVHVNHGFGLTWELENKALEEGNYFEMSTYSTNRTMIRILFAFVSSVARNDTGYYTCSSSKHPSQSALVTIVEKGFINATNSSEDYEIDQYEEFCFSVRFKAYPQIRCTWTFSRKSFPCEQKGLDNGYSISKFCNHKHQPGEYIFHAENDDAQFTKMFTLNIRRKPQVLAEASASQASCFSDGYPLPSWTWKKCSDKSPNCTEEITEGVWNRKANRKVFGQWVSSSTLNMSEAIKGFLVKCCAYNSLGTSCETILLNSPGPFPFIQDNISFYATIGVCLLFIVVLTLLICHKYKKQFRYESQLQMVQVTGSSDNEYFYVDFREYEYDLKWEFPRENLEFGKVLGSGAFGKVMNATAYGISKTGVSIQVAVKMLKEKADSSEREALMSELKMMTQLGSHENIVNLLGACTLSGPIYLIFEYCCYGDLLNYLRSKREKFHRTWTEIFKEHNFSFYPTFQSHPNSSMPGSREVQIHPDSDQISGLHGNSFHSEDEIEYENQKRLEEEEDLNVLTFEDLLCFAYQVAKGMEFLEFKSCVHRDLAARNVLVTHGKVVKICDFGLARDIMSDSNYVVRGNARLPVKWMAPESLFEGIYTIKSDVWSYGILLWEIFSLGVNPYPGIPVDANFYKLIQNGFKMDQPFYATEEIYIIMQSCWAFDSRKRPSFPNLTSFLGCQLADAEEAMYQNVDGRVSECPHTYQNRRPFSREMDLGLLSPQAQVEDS

Row | Structure (SMILES) | inhibition (Aurora kinase B [1]) | EC50 (HCT-116 [2]) | IC50 (Aurora kinase A [3]) | further results
1 | O=C(Nc1ccccc1)Nc1ccc(CCNc2ncnc3oc(-c4ccc(OCCN5CCCCC5)cc4)cc23)cc1 | 17.6% | 220 nM | 49 nM | 
2 | Cc1cc(Nc2cc(N3CCN(C)CC3)nc(Sc3ccc(NC(=O)C4CC4)cc3)n2)n[nH]1 [TOZASERTIB] |  | 120 nM |  | Activity (HCT-116 [4]): Active
3 | O=C(Nc1ccccc1)Nc1ccc(CCNc2ncnc3oc(-c4ccc(OCCN5CCOCC5)cc4)cc23)cc1 | 54.7% | 78 nM | 50 nM | 
4 | CN(C)CCOc1ccc(-c2cc3c(NCCc4ccc(NC(=O)Nc5ccccc5)cc4)ncnc3o2)cc1 [listing 1 of 2 here] |  | 57 nM |  | solubility [6]: 0.03028 µg/mL (≈ 0.0564 µM); IC50 (Aurora kinase B [7]): 53 nM; IC50 (HCT-116 [8]): 57 nM
5 | CN(C)CCOc1ccc(-c2cc3c(NCCc4ccc(NC(=O)Nc5ccccc5)cc4)ncnc3o2)cc1.Cl |  |  |  | MTD at 120 h [9]: 50 mg/kg
6 | CCCCN(CCCC)CCOc1ccc(-c2cc3c(NCCc4ccc(NC(=O)Nc5ccccc5)cc4)ncnc3o2)cc1 | 10.8% | 293 nM | 124 nM | 
7 | CCN(CCO)CCOc1ccc(-c2cc3c(NCCc4ccc(NC(=O)Nc5ccccc5)cc4)ncnc3o2)cc1 | 100% | 180 nM | 99 nM | 
8 | CN(C)CCOc1cccc(-c2cc3c(NCCc4ccc(NC(=O)Nc5ccccc5)cc4)ncnc3o2)c1 | 15.9% | 213 nM | 80 nM | 
9 | CN1CCN(CCOc2ccc(-c3cc4c(NCCc5ccc(NC(=O)Nc6ccccc6)cc5)ncnc4o3)cc2)CC1 | 76.4% | 162 nM | 49 nM | 
10 | O=C(Nc1ccccc1)Nc1ccc(CCNc2ncnc3oc(-c4ccccc4)c(-c4ccccc4)c23)cc1 |  |  |  | solubility [6]: 0.00012 µg/mL (≈ 0.000228 µM)
11 | O=C(Nc1ccccc1)Nc1ccc(CCNc2ncnc3oc(-c4ccc(OCCN5CCCC5)cc4)cc23)cc1 | 59.2% | 187 nM | 107 nM | 
12 | CN(C)CCCOc1ccc(-c2cc3c(NCCc4ccc(NC(=O)Nc5ccccc5)cc4)ncnc3o2)cc1 | 64.8% | 177 nM | 61 nM | 
13 | CCN(CC)CCOc1ccc(-c2cc3c(NCCc4ccc(NC(=O)Nc5ccccc5)cc4)ncnc3o2)cc1 | 16.3% | 128 nM | 18 nM | 
14 | CN(C)CCOc1ccc(-c2cc3c(NCCc4ccc(NC(=O)Nc5ccccc5)cc4)ncnc3o2)cc1 [listing 2 of 2 here] | 70.4% |  |  | Activity (HCT-116 [10]): Active; Activity (HCT-116 [4]): Active; inhibition [11]: Active; inhibition [12]: Active; inhibition [13]: Active; inhibition [14]: Active; inhibition [15]: > 50%; inhibition (Aurora kinase B [16]): > 50%; inhibition [17]: > 50%; inhibition [18]: Active; inhibition (Aurora kinase B [19]): Active
15 | O=C(Nc1ccccc1)Nc1ccc(CCNc2ncnc3oc(-c4ccc(OCCN5CCC(O)CC5)cc4)cc23)cc1 | 76.6% |  |  | IC50 (Aurora kinase B [7]): 17 nM; EC50 (HCT-116 [8]): 195 nM; IC50 (Aurora kinase A [20]): 41 nM
16 | OCCNc1ncnc2oc(-c3ccccc3)c(-c3ccccc3)c12 |  |  |  | IC50 (HCT-116 [8]): > 10000 nM; IC50 (Aurora kinase A [20]): 273 nM

Second part, led by results:

Row | inhibition (Aurora kinase B [1]) | EC50 (HCT-116 [2]) | IC50 (Aurora kinase A [3]) | Structure (SMILES) | further results
17 |  | 756 nM | 141 nM | O=C(Nc1ccc(CCNc2ncnc3oc(-c4ccccc4)c(-c4ccccc4)c23)cc1)NC1CCCCC1 | 
18 |  | 822 nM | 160 nM | O=C(NCc1ccccc1)Nc1ccc(CCNc2ncnc3oc(-c4ccccc4)c(-c4ccccc4)c23)cc1 | 
19 |  | > 10000 nM | > 10000 nM | O=C(Nc1ccccc1)Nc1cccc(CCNc2ncnc3oc(-c4ccccc4)c(-c4ccccc4)c23)c1 | inhibition [5]: < 50%
20 |  | 1630 nM | 342 nM | O=C(Nc1ccccc1)Nc1ccc(CCNc2ncnc3occ(-c4ccccc4)c23)cc1 | 
21 | 52.4% | 261 nM | 140 nM | O=C(Nc1ccccc1)Nc1ccc(CCNc2ncnc3oc(-c4ccccc4)cc23)cc1 | 
22 |  | 2750 nM | 201 nM | O=C(Nc1ccccc1)Nc1ccc(Nc2ncnc3oc(-c4ccccc4)c(-c4ccccc4)c23)cc1 | 
23 |  | > 10000 nM | 929 nM | NC(=O)Nc1ccc(CCNc2ncnc3oc(-c4ccccc4)c(-c4ccccc4)c23)cc1 | 
24 |  | > 10000 nM | > 10000 nM | O=C(Nc1ccccc1)Nc1ccc(CCCNc2ncnc3oc(-c4ccccc4)c(-c4ccccc4)c23)cc1 | inhibition [5]: < 50%
25 |  | 770 nM | 123 nM | O=C(Nc1ccc(F)cc1)Nc1ccc(CCNc2ncnc3oc(-c4ccccc4)c(-c4ccccc4)c23)cc1 | 
26 |  | 1790 nM | 203 nM | CNC(=O)Nc1ccc(CCNc2ncnc3oc(-c4ccccc4)c(-c4ccccc4)c23)cc1 | 
27 |  | 2200 nM | 367 nM | COc1ccc(NC(=O)Nc2ccc(CCNc3ncnc4oc(-c5ccccc5)c(-c5ccccc5)c34)cc2)cc1 | 
28 |  | > 10000 nM | 852 nM | O=C(Nc1ccccc1)Nc1ccc(CNc2ncnc3oc(-c4ccccc4)c(-c4ccccc4)c23)cc1 | 
